Experimental data as given in article PMC10582660 (Clinical and Translational Science, 2023).
Like-named read-outs stand apart in the source and are kept apart here.

Legend:
OATP1B3 = target: T1, OATP1B3 (Homo sapiens, UniProt Q9NPD5); assay: Raloxifene as a substrate for uptake transporters; assay type: in vitro ADME; details: raloxifene 1, 10 μM, 2, 20 min, two‐fold cutoff
T1 sequence (Q9NPD5 1-702): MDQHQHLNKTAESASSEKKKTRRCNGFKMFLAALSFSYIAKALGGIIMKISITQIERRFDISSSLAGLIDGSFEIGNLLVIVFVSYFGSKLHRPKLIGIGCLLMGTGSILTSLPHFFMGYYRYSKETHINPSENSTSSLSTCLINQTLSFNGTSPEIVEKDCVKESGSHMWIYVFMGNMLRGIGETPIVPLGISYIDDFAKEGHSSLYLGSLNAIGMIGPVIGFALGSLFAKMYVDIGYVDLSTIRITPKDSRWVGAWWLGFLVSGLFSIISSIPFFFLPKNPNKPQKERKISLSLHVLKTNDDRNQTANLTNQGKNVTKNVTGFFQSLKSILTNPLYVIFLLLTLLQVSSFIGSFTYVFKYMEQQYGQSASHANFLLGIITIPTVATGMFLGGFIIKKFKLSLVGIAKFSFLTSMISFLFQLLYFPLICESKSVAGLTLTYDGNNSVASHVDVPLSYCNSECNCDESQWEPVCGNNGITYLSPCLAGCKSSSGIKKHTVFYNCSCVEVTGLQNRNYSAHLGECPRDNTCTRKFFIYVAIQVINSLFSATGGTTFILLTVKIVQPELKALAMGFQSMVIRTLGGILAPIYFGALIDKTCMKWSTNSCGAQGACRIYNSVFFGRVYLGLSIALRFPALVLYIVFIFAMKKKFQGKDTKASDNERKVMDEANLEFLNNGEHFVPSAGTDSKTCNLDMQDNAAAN
Summary of the method: (§1)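 Uptake of test compound (1 and 10 μM, 2 and 20 min) measured in transporter-expressing HEK293 or MDCKII cells or inside-out membrane vesicles. Run with positive-control probe substrates and inhibitors, plus empty-vector or untransfected control cells. Fold-accumulation relative to control cells judged against a two-fold cutoff for substrate status.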

OAT3 = target: T2, OAT3 (Homo sapiens, UniProt Q8TCC7); assay: Raloxifene as a substrate for uptake transporters; assay type: in vitro ADME; details: raloxifene 1, 10 μM, 2, 20 min, two‐fold cutoff
T2 sequence (Q8TCC7 1-542): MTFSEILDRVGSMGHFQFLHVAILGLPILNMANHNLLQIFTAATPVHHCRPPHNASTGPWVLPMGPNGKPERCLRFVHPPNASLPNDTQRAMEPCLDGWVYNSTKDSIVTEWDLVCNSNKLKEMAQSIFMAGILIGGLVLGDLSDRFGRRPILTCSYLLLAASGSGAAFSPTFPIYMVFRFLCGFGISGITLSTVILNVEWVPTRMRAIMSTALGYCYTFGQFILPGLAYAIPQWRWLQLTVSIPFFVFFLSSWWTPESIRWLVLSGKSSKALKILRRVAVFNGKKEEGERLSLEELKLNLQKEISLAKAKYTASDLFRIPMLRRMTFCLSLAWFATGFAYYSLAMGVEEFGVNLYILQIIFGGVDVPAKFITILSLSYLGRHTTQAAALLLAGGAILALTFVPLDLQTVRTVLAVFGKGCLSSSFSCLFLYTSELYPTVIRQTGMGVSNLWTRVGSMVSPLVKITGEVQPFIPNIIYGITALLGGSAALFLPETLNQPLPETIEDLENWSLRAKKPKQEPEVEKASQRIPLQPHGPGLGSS
Summary of the method: as §1

[1] = assay type: in vivo, human
Summary of the method: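 Open-label fixed-sequence crossover in 16 healthy adults (8 male, 8 female), arms ≥7 days apart, fasted from midnight. Oral 60 mg test compound tablet with 240 mL water at 50°C (baseline) or brewed green tea. Acute: tea (one bag, 240 mL water, 80°C, 3 min, cooled to 50°C) given with dose, then at 4 and 8 h. Chronic: tea three times daily for 4 days, then day 5 as acute.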

[2] = Follow-up exploratory clinical study: plasma pharmacokinetics; assay type: in vivo, human; details: for Cmax / Tmax / AUC(0-t): both, human, plasma, oral; for AUC(0-t): AUC0–48h, geometric mean (CV%)
Summary of the method: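 Six healthy adults (3 male, 3 female) in sequential arms ≥7 days apart: oral test compound with water, then with acute brewed green tea, then tea alone. Plasma sampled 0–48 h at the main-study times. Analysed by UHPLC–MS/MS for parent and glucuronides. […] Green tea/baseline ratios on log-transformed data, paired two-tailed t-test.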

OAT1 = target: T3, OAT1 (Homo sapiens, UniProt Q4U2R8); assay: Raloxifene as a substrate for uptake transporters; assay type: in vitro ADME; details: raloxifene 1, 10 μM, 2, 20 min, two‐fold cutoff
T3 sequence (Q4U2R8 1-563): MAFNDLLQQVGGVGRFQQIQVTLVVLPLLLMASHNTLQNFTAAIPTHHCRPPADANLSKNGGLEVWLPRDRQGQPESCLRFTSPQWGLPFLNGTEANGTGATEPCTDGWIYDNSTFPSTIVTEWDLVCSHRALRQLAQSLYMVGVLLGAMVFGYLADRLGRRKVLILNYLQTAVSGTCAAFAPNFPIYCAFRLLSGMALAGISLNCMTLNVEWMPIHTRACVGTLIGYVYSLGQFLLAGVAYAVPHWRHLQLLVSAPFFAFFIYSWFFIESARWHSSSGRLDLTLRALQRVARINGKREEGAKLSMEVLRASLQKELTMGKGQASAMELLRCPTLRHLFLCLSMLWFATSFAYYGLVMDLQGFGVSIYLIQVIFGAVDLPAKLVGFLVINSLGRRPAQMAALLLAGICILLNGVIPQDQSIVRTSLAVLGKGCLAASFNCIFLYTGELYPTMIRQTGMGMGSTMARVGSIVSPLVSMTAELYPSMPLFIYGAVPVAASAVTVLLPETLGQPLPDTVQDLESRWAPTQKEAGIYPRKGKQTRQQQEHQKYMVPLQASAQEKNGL
Summary of the method: as §1

[3] = upon acute and chronic green tea administration
[4] = follow-up study, acute green tea vs baseline

fold‐accumulation (OATP1B3): 1.56–1.70
fold‐accumulation (OAT3): 0.75–1.03
AUC0–48h green tea/baseline ratio (90% CI) ([1]; acute green tea vs baseline): 0.53 (0.43–0.64)
AUC0–96h green tea/baseline ratio (90% CI) ([1]; acute green tea vs baseline): 0.57 (0.46–0.70)
Cmax,1 green tea/baseline ratio (90% CI) ([1]; acute green tea vs baseline): 0.37 (0.28–0.50)
t 1/2 green tea/baseline ratio (90% CI) ([1]; acute green tea vs baseline): 0.95 (0.81–1.12)
AUC0–96h green tea/baseline ratio (90% CI) ([1]; acute green tea vs baseline, listed as raloxifene): 0.57
geometric mean green tea/baseline raloxifene AUC0–96h ratio ([1]; after both acute and chronic administration): ~ 0.60
half-life ([1]; both, human, plasma, oral, geometric mean terminal half‐life, unchanged upon acute and chronic green tea administration): ~24 h
Tmax ([1]; both, human, plasma, oral, median t max,1, unchanged upon acute and chronic green tea administration): ~2 h
AUC0–48h green tea/baseline ratio (90% CI) ([1]; chronic green tea vs baseline): 0.56 (0.43–0.72)
AUC0–96h green tea/baseline ratio (90% CI) ([1]; chronic green tea vs baseline): 0.66 (0.54–0.81)
Cmax,1 green tea/baseline ratio (90% CI) ([1]; chronic green tea vs baseline): 0.39 (0.24–0.64)
t 1/2 green tea/baseline ratio (90% CI) ([1]; chronic green tea vs baseline): 0.89 (0.75–1.04)
AUC0–96h green tea/baseline ratio (90% CI) ([1]; chronic green tea vs baseline, listed as raloxifene): 0.66
magnitude of the decrease in raloxifene AUC with green tea ([1]; main study): ~ 40%
AUC0–48h ratio [1, 3]: 0.53–0.56
Cmax,1 ratio [1, 3]: 0.37–0.39
Cmax [2]: 0.28 nM
Tmax [2]: 1 h
Cmax ([2]; 60 mg): 0.32 nM
Tmax ([2]; 60 mg): 1.25 h
AUC(0-t) ([2]; 60 mg, follow-up study, six healthy adults, baseline): 8.25 nM·h
AUC(0-t) ([2]; follow-up study, acute green tea): 7.46 nM·h
AUC0–48h green tea/baseline ratio (90% CI) [2, 4]: 0.90 (0.77–1.03)
Cmax,1 green tea/baseline ratio (90% CI) [2, 4]: 0.87 (0.72–1.07)
magnitude of the decrease in raloxifene AUC with green tea ([2]; follow‐up study): 10%
fold‐accumulation (OAT1): 0.72–0.91
SMILES: O=C(c1ccc(OCCN2CCCCC2)cc1)c1c(-c2ccc(O)cc2)sc2cc(O)ccc12 [Raloxifene, raloxifene, reference compound]
tolerability ([1]; main study, 16 participants, no severe adverse events reported): well tolerated
